Test results as given in ChEMBL document CHEMBL2069190, “Identification of new γ-hydroxybutenolides that preferentially inhibit the activity of mPGES-1” (Bioorg Med Chem, 2012).
Blank lines part the entries; values can stand above or below the compound they belong to. Active and inactive are the calls of the source. No cut-off for these calls is given here.

Experiments:
[1] = tested on: A549; test: Antiinflammatory activity in human A549 cells assessed as inhibition of IL-1beta-induced mPGES1 expression at 10 uM treated 30 mins prior to IL-1beta challenge measured after 48 hrs by Western blot analysis relative to control; assay type: functional, cell-based
How it was run: (§1)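 A549 cells (DMEM high glucose, 10% heat-inactivated FCS, penicillin/streptomycin, 37 °C, 5% CO2) pre-incubated 30 min with compound or vehicle (DMSO, 0.3%), then IL-1b (2 ng/mL) added. After 48 h, cells lysed; mPGES-1 protein analysed by Western blot with b-actin as loading control. Bands semi-quantified by densitometry as % of uninhibited DMSO control, mean SD, n = 3.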

[2] = target: T1, Prostaglandin E synthase (Homo sapiens, UniProt O14684); test: Inhibition of mPGES-1-mediated PGE2 formation in IL-1beta-stimulated human A549 cells preincubated for 10 mins measured after 1 min by RP-HPLC analysis; assay type: cell-based
T1 sequence (O14684 whole entry): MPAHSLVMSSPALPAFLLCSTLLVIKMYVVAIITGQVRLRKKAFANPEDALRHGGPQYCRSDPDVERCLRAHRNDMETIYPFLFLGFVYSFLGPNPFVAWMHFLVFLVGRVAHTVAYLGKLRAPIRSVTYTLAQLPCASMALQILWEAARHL
How it was run: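 Microsomes from A549 cells treated 48 h with 1 ng/mL IL-1b, isolated by sonication and differential centrifugation (10,000×g 10 min, 174,000×g 1 h, 4 °C). Diluted in 0.1 M potassium phosphate pH 7.4 with 2.5 mM glutathione. Pre-incubated with compound or vehicle on ice, then 20 µM PGH2 added. PGE2 measured by RP-HPLC as % of DMSO control, mean S.E., n = 3–4.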

[3] = tested on: A549; test: Antiinflammatory activity in human A549 cells assessed as inhibition of IL-1beta-induced mPGES1 expression at 1 uM treated 30 mins prior to IL-1beta challenge measured after 48 hrs by Western blot analysis relative to control; assay type: functional, cell-based; how it was run: as §1
[4] = target: T2, Polyunsaturated fatty acid lipoxygenase ALOX12 (Homo sapiens) (UniProt P18054); test: Inhibition of 12-lipoxygenase in A23187-stimulated human platelets assessed as reduction of 12(S)-H(P)ETE formation preincubated 15 mins by RP-HPLC analysis
T2 sequence (whole entry): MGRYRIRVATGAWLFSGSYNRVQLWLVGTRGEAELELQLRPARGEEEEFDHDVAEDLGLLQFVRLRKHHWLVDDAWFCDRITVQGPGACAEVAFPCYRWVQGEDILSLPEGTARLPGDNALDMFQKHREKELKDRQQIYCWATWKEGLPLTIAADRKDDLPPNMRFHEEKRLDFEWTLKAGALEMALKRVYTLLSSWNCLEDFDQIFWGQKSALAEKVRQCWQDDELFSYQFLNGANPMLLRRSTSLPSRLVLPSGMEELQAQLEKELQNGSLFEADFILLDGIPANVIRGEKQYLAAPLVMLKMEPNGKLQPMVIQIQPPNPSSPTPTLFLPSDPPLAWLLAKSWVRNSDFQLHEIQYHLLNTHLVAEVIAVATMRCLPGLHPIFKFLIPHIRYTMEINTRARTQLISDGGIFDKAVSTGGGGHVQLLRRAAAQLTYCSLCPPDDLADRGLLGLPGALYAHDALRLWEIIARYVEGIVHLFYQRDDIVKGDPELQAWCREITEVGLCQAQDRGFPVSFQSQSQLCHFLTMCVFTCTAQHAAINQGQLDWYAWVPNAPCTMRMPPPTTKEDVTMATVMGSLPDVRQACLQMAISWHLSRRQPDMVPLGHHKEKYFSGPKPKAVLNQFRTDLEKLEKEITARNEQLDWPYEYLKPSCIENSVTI

[5] = Cytotoxicity against human primary monocytes at 10 uM after 24 hrs by MTT assay; conditions: monocyte
[6] = target: T3, Polyunsaturated fatty acid lipoxygenase ALOX15 (Homo sapiens) (UniProt P16050); test: Inhibition of 15-lipoxygenase in A23187-stimulated human PMNL assessed as inhibition of 15-H(p)ETE formation preincubated 15 mins by RP-HPLC analysis
T3 sequence (whole entry): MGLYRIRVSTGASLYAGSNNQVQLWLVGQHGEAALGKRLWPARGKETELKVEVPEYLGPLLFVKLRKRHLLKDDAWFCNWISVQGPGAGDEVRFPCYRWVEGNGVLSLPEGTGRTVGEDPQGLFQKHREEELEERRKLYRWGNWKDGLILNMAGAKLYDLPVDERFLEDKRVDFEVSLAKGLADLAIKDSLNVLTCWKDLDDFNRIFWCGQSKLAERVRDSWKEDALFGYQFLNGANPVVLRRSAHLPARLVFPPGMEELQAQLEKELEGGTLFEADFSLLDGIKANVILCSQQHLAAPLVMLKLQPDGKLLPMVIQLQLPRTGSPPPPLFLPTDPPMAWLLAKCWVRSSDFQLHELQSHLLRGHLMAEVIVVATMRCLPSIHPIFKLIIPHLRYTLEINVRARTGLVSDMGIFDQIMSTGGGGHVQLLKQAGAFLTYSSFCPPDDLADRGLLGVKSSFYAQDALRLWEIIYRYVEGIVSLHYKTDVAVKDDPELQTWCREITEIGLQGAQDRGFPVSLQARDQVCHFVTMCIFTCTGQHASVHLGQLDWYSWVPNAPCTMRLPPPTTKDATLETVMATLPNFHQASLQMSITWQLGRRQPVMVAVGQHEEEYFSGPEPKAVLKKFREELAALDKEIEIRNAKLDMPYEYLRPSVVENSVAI

[7] = Inhibition of His-tagged human recombinant cPLA2alpha expressed in baculovirus infected insect sf9 cells assessed as inhibition of arachidonic acid formation after 1 hr by RP-HPLC analysis
[8] = Cytotoxicity against mouse […] cells at 10 uM after 24 hrs by MTT assay
[9] = target: T4, Prostaglandin G/H synthase 1 (Ovis aries) (UniProt P05979); test: Inhibition of ovine COX1 at 10 uM preincubated for 5 mins measured after 5 mins
T4 sequence (whole entry): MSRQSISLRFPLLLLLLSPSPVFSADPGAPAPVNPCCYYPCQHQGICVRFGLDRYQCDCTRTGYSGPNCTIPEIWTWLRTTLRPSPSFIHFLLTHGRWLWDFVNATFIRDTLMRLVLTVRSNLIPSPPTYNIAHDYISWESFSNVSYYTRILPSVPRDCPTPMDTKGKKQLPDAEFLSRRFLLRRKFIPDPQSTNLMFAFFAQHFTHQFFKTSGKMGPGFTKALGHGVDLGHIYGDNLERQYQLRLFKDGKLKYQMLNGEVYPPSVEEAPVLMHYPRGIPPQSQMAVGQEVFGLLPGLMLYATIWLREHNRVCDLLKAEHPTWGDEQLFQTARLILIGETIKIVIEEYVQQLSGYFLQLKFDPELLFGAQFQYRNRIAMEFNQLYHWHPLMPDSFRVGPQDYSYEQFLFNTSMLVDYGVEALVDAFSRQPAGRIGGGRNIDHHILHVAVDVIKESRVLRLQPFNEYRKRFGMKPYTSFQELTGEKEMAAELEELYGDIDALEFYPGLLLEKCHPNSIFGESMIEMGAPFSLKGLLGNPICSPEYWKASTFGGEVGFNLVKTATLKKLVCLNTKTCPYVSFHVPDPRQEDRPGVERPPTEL

[10] = target: T5, Polyunsaturated fatty acid 5-lipoxygenase (Homo sapiens) (UniProt P09917); test: Inhibition of 5-lipoxygenase in A23187-stimulated human PMNL assessed as inhibition of 15-H(p)ETE formation preincubated 15 mins by RP-HPLC analysis
T5 sequence (whole entry): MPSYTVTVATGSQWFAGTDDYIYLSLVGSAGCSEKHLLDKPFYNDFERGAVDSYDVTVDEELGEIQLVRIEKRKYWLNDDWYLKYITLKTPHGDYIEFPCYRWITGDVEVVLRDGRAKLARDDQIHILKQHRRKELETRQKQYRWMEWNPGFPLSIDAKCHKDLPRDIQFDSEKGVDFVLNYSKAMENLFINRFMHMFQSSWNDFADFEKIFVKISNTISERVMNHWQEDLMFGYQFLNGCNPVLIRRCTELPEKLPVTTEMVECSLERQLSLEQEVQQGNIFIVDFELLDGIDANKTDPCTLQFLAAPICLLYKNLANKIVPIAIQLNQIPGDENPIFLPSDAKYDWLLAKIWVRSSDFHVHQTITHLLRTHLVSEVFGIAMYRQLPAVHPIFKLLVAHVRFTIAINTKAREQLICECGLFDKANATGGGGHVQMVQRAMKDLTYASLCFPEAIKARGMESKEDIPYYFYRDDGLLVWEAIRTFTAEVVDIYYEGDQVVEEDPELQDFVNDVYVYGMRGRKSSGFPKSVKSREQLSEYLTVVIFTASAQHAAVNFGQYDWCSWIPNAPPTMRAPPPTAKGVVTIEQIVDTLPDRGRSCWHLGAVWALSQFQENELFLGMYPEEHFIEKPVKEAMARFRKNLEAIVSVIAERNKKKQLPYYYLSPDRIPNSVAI

[11] = target: T6, Prostaglandin G/H synthase 2 (Homo sapiens) (UniProt P35354); test: Inhibition of human COX2 at 10 uM preincubated for 5 mins measured after 5 mins
T6 sequence (whole entry): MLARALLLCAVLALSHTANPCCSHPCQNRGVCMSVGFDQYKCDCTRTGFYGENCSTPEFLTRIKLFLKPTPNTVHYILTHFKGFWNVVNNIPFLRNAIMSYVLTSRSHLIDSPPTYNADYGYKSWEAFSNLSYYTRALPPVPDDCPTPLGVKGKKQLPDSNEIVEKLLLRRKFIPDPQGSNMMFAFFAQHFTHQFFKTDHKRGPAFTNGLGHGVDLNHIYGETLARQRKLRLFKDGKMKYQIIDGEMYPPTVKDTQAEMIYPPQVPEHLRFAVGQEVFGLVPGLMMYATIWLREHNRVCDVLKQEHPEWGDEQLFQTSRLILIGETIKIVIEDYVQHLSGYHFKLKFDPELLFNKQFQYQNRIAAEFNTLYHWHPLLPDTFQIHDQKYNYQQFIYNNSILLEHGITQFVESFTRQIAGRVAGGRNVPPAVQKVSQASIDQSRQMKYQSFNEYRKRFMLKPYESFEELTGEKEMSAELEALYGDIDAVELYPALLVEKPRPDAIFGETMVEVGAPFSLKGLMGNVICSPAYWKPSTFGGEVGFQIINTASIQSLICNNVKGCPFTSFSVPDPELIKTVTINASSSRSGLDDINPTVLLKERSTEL

SMILES: O=C1OC(O)C(c2cccc(C(=O)Nc3ccccc3)c2)=C1Br (stereo not drawn)
inhibition [1]: inactive

SMILES: O=C1OC(O)C(c2cccc(C(=O)NCc3ccccc3)c2)=C1Br (stereo not drawn)
inhibition [1]: inactive

IC50 [2]: 5.6 µM
SMILES: O=C1OC(O)C(c2ccc(C(=O)NCc3ccccc3)cc2)=C1Br (stereo not drawn)
inhibition [1]: inactive

SMILES: O=C1OC(O)C(c2cccc(C(=O)N3CCOCC3)c2)=C1Br (stereo not drawn)
inhibition [1]: inactive

SMILES: O=C1OC(O)C(c2cccc(C(=O)N3CCCCC3)c2)=C1Br (stereo not drawn)
inhibition [1]: inactive

SMILES: O=C1OC(O)C(c2ccc(C(=O)N3CCOCC3)cc2)=C1Br (stereo not drawn)
inhibition [1]: inactive

SMILES: C[C@@H]1C[C@H]2[C@@H]3CCC4=CC(=O)C=C[C@]4(C)[C@@]3(F)[C@@H](O)C[C@]2(C)[C@@]1(O)C(=O)CO
inhibition [3]: Active

SMILES: O=C1OC(O)C(c2ccc(C(=O)N3CCCCC3)cc2)=C1Br (stereo not drawn)
inhibition [1]: inactive

SMILES: O=C1OC(O)C(c2cccc(C(=O)N3CCCC3)c2)=C1Br (stereo not drawn)
inhibition [1]: inactive

IC50 [2]: > 10 µM
SMILES: O=C1OC(O)C(c2cc3ccccc3s2)=C1Br (stereo not drawn)

inhibition [4]: inactive | inhibition [6]: inactive | inhibition [9]: inactive | inhibition [10]: 22% | inhibition [11]: inactive | IC50 [2]: 0.9 µM
SMILES: O=C1OC(O)C(c2ccc(C(=O)Nc3ccccc3)cc2)=C1Br (stereo not drawn)
inhibition [1]: inactive | Activity [5]: Non-toxic | inhibition [7]: inactive | Activity [8]: Non-toxic

SMILES: O=C1OC(O)C(c2ccc(C(=O)N3CCCC3)cc2)=C1Br (stereo not drawn)
inhibition [1]: inactive

SMILES: O=C1OC(O)C(c2ccc(C(=O)N3CCNCC3)cc2)=C1Br (stereo not drawn)
inhibition [1]: inactive
